Reference: ChEMBL document CHEMBL1133660, “A potential melanoma tracer: synthesis, radiolabeling, and biodistribution in mice of a new nitridotechnetium bis(aminothiol) derivative pharmacomodulated by a N-(diethylaminoethyl)benzamide” (J Med Chem, 2000)

Assays:
[1] = Tumor / liver ratio observed after 6 hours of injection; assay type: ADME
Mus musculus [2] = species on record: Mus musculus; experiment: Tissue biodistribution of the syn isomer in the B16 murine melanoma tumor in mice at 3 hours; assay type: ADME, organism-based; conditions: in vivo
How it was run: (§1)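 Male C57BL/6 J1 co mice given 5 × 10^5 viable B16 melanoma cells subcutaneously; tumors palpable after 10 days. 0.74 MBq 99mTc-labeled complex injected iv via tail vein. n = 3 per time point; sacrifice by exsanguination at 5 min, 15 min, 1, 3, 6 and 24 h. Tissues weighed and γ-counted; results as % injected dose/gram of tissue.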

[3] = Tumor / liver ratio observed after 3 hours of injection; assay type: ADME, tissue-based
Mus musculus [4] = species on record: Mus musculus; experiment: Tissue biodistribution of the syn isomer in the B16 murine melanoma tumor in mice at 24 hours; assay type: ADME, organism-based; conditions: in vivo; how it was run: as §1
[5] = Tumor / liver ratio observed after 24 hours of injection; assay type: ADME, tissue-based
Mus musculus [6] = species on record: Mus musculus; experiment: Tissue biodistribution of the syn isomer in the B16 murine melanoma tumor in mice at 6 hours; assay type: ADME, organism-based; conditions: in vivo; how it was run: as §1
Mus musculus [7] = species on record: Mus musculus; experiment: Tissue biodistribution of the syn isomer in the B16 murine melanoma tumor in mice at 1 hour; assay type: ADME, organism-based; conditions: in vivo; how it was run: as §1
[8] = Tumor / liver ratio observed after 1 hour of injection; assay type: ADME, tissue-based
[9] = (§2) Partition coefficient (logP); assay type: physicochemical; conditions: octanol/water
How it was run: (§3)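 Partition between octanol and pH 7.4 Tris buffer, reported as log P.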

[10] = as §2; assay type: physicochemical; conditions: octanol/water; how it was run: as §3; remark: listed apart in the source

Compound	Tumor/liver ratio [1]	ID/g (Mus musculus [2]) [%]	Tumor/liver ratio [3]	ID/g (Mus musculus [4]) [%]	Tumor/liver ratio [5]	ID/g (Mus musculus [6]) [%]	ID/g (Mus musculus [7]) [%]	Tumor/liver ratio [8]	logP [9]	logP [10]
(TcN-BAT)nitridotechnetium complex of bis(aminoethanethiol)	0.1	0.2	0.1	0.04	0.06	0.11	0.75	0.18		
CCN(CC)CCNC(=O)c1ccc([125I])cc1	3.71	3.85	1.05	0.79	4.94	3.53	6.75	1.12		
CCN(CC)CCNC(=O)c1ccc(COCC(CNCC(C)(C)S)NCC(C)(C)S)cc1 (stereo not drawn)									-0.3	-0.45
